# Source: the RNAGym collection of RNA variant scans (doi:10.1126/science.aae0568)
# Variants at the floor of the assay were thinned out.
# B1: tRNA (parent)
# chain: GUUCCGUUGGCGUAAUGGUAACGCGUCUCCCUCCUAAGGAGAAGACUGCGGGUUCGAGUCCCGUACGGAACG
# Variants of: B1
# Test: yeast fitness relative to wild type (ratio to wild type); higher = fitter; tRNA-Arg(CCU), competitive growth, 37 C, YPD
# How it was run: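 A pool of Saccharomyces cerevisiae strains, each with a tRNA-Arg(CCU) gene variant at the native genomic locus, was competed in YPD at 37°C for 24 hours across six parallel replicates. The variants had been chemically synthesised at a 3% per-site mutation rate over 69 sites, and gene amplicons before and after competition were read by 100-nucleotide paired-end sequencing. Darwinian fitness relative to wild type rested on changes in genotype frequencies. Genotypes required ≥ 100 starting reads, and estimates < 0.5 were set to 0.5.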
row,Variant,yeast fitness
1,U3A U8C G38C,≤ 0.5
2,C33G G48A C66G A70C,0.524
3,U32C A37C C49G A57G,≤ 0.5
4,C5A C30A A36U G41C G51C,0.65
5,C30A G50A G67A,0.543
6,A14C G25A A36C G44A,0.571
7,C24U C49U,0.969
8,C11U U35C G41A G58A,≤ 0.5
9,C29G C31G U59A A69G,≤ 0.5
10,U3A A37G A42G G50A C55U U64C,≤ 0.5
11,G23A U59C G68A,≤ 0.5
12,C4A C24G U28G C31U,≤ 0.5
13,A21G A40G C61U,0.654
14,A43G A45C,0.901
15,C24A C29G G51C U54A,≤ 0.5
16,C31U A37G A45C C62G,0.593
17,U2C G10A C34G C46U G48C U54G,≤ 0.5
18,C30U G68U,0.923
19,U32C C33G A37G G52A C55U A65U,0.555
20,A20C C29U C34A C46A G50A A57U G58A C66U,≤ 0.5
21,C30G U35C A42G C49U G56A G58A A70C,0.591

row,Variant,yeast fitness
1,U2G C30A U35G,0.66
2,G12A C24U U64G,≤ 0.5
3,C22G U35A A57G C62A,0.567
4,U3A G25C C34U G41A C49G,≤ 0.5
5,G25C C29G C33U G39U,≤ 0.5
6,G52A G58A,0.69
7,C11A C30U A43C G67U,≤ 0.5
8,C22G U54A,0.591
9,C4A C29U G52C,≤ 0.5
10,C29G U32G G38A U53C C66U,≤ 0.5
11,G9A C24U G58C G67C,≤ 0.5
12,G12A A14G A37U,0.551
13,A14U A20C C22U C24U C49G U53A G56C,0.547
14,G10C A20G C66U,≤ 0.5
15,A15C A20C G39C,≤ 0.5
16,U3A C5A G67A,0.548
17,G10A C29G U53A G56C C62G,≤ 0.5
18,U2C G18C C30U C61G,≤ 0.5
19,C4G C30A A70U,0.695
20,A21C U54C,0.845
21,C33G C61U G67A,0.649

row,Variant,yeast fitness
1,U8C A15U C33G C62G,≤ 0.5
2,C5A C34A,0.606
3,G56A C66U,1.1
4,U7G C62A,0.612
5,G12C G68C,0.823
6,C4G G9A G10C C29A G50U U59G A69U,≤ 0.5
7,G12A A37G A43G U53A G58C C66G,≤ 0.5
8,G17C G23C U47G,≤ 0.5
9,C22U G41A A69C,≤ 0.5
10,C5U G51C G56C,≤ 0.5
11,C34A A70U,0.924
12,C4G G25A,0.894
13,G6C U53C C62U,0.589
14,C4A G39A,0.914
15,C4G A14C C30U A40U G52C G67A,≤ 0.5
16,U19G C29U G39C A42U G67A,0.537
17,U7G C22A C61G,≤ 0.5
18,C11U C22U C24U,0.56
19,U7A C29A G58A C61G,0.604
20,C4U G23C G39C G44A G67A,≤ 0.5
21,C11U G63C C66U,≤ 0.5

row,Variant,yeast fitness
1,C11U A42U C66A,0.51
2,C30A A65C C66U,≤ 0.5
3,C5U C22U A37U G68U,≤ 0.5
4,U13A U19A,0.828
5,A43G C49U A57C A65U,≤ 0.5
6,U19A A43U A69U,0.85
7,C29U A36C G48A G50C,≤ 0.5
8,G23C C29G A43U G50A,0.702
9,C24A C33A G51C C62U,≤ 0.5
10,G41U,0.988
11,G23C A37G G44C A45C G50A C55G C66A,≤ 0.5
12,A20U C27U C30A C33G A42G G51C G68C,≤ 0.5
13,C29G U32G G38A U53C A57U C62U,≤ 0.5
14,C27A C30U C33G,0.634
15,G12A A36C G41C,≤ 0.5
16,A42G A43C A69G,0.835
17,C5G G56C A65U,≤ 0.5
18,C24A C29G C33G,0.619
19,G6A C24U G38A C61G C66U A69U,≤ 0.5
20,A40C A42G A43G C49A G52A,≤ 0.5
